Experimental data from different studies.
Protocols differ between the studies behind these lines.
Target: Phosphatidylinositol 4,5-bisphosphate 3-kinase catalytic subunit gamma isoform (PIK3CG, Homo sapiens, UniProt P48736)

Structure (SMILES) | effect on | mode | technique | concentration | quantity | value
CCCCC(=O)Nc1ccc(-c2ccc3ncn(CCC)c(=O)c3c2)cn1 | binding | – | competition with immobilised ligand | 0.5 µM | remaining binding | 100%
COc1ccc2oc(-c3ccc4nc(N)oc4c3)c/c(=N\c3ccccc3NC(=O)CCN)c2c1 | enzyme activity | inhibitor | – | 1 µM | remaining activity | 98%
C[C@H]1CC[C@H](n2c3cnccc3c3cnc(Nc4ccc5c(n4)CCN(C(=O)CO)C5)nc32)CC1 | cell-free assay | – | – | 1 µM | remaining signal | 47%
CO[C@@H]1[C@H](N(C)C(=O)c2ccccc2)C[C@H]2O[C@]1(C)n1c3ccccc3c3c4c(c5c6ccccc6n2c5c31)C(=O)NC4 | enzyme activity | inhibitor | – | 1 µM | inhibition | 34%
C#Cc1cnc(Nc2ccnc(CO)c2)nc1Nc1ccccc1S(C)(=O)=NC#N (stereo not shown) | cell-free assay | – | – | 1 µM | remaining signal | 15%
COc1ccc2[nH]c3c4[nH]c5ccc(OC)cc5c4c4c(c3c2c1)C(=O)NC4=O | binding | – | – | 1 µM | remaining binding | 87%
C1=C/COCc2cc(ccc2OCCN2CCCC2)Nc2nccc(n2)-c2cccc(c2)COC/1 | binding | – | – | 0.1 µM | remaining binding | 4.3%
N#Cc1ccc(NC(=O)Nc2ccccc2)cc1 | cell-free assay | – | competition with immobilised ligand | 25 µM | remaining binding | 77%
CC#CC(=O)N1CCC[C@H]1c1nc(-c2ccc(C(=O)Nc3ccccn3)cc2)c2c(N)nccn12 | enzyme activity | inhibitor | – | 1 µM | inhibition | 0%
Cc1nc(NC(=O)N2CCC[C@H]2C(N)=O)sc1-c1ccnc(C(C)(C)C(F)(F)F)c1 | enzyme activity | inhibitor | ADP detection | 10 µM | inhibition | 73.3%
